For test [1], the system named is Staphylococcus aureus. The test is described as follows: Antibacterial activity against Staphylococcus aureus after 24 hr by agar disk diffusion method. It counts as functional, organism-based. The gist of the method:
(§1)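 Agar disk diffusion. Plates were spread with 1 mL culture containing 1 × 10^7 CFU: S. aureus and E. coli on tryptic soy agar, B. cereus and P. aeruginosa on nutrient agar. Each 8 mm filter-paper disc was blotted with 50 μL of a 500 μg/mL sample. Kanamycin sulfate 50 μg/mL discs were the positive control. Plates ran 24 h at 37 °C, and inhibition-zone diameter was measured in triplicate.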
Background: A growth-free zone around the sample is the usual read-out of agar diffusion tests.

The subject of test [2] is Bacillus cereus. Put plainly: Antibacterial activity against Bacillus cereus using 50 uL of compound solution from 500 ug/mL stock solution after 24 hr by agar disk diffusion method. It counts as functional. The gist of the method: as §1
The subject of test [3] is Botrytis cinerea. The test is described as follows: Antifungal activity against Botryotinia fuckeliana assessed as growth inhibition at 500 ug/mL after 4 days. It counts as functional. The conditions noted are these: 96 h, read-out: GI. In short, it runs like this: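 Mycelial plug of B. cinerea was placed at the centre of PDA dishes containing test sample at 25 to 500 μg/mL. Colony diameter (mm) was read after 4 days, in triplicate.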

Test [4] relates to Pseudomonas aeruginosa. The test is described as follows: Antibacterial activity against Pseudomonas aeruginosa using 50 uL of compound solution from 500 ug/mL stock solution after 24 hr by agar disk diffusion method. The test is classed as functional. In short, it runs like this: as §1
Test [5] relates to Botrytis cinerea. Put plainly: Antifungal activity against Botryotinia fuckeliana as inhibition of mycelium growth after 4 days. It counts as functional, organism-based. The gist of the method:
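Mycelial plugs of the pathogen placed at the centre of PDA Petri dishes holding 10 mL of test sample at 25 to 500 μg/mL. Mycelial diameter (mm) measured after 4 days for B. cinerea. Run in triplicate.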

Test [6] has as its system Escherichia coli. Put plainly: Antibacterial activity against Escherichia coli using 50 uL of compound solution from 500 ug/mL stock solution after 24 hr by agar disk diffusion method. It counts as functional. The gist of the method:
as §1

In test [7] the test system is Staphylococcus aureus. The test is described as follows: Antibacterial activity against Staphylococcus aureus using 50 uL of compound solution from 500 ug/mL stock solution after 24 hr by agar disk diffusion method. It counts as functional. The gist of the method: as §1
The test system of test [8] is Rhizoctonia solani. The test is described as follows: Antifungal activity against Rhizoctonia solani assessed as growth inhibition at 500 ug/mL after 2 days. The settings on record: 48 h, read-out: GI. The test is classed as functional. In short, it runs like this: (§2)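 Rhizoctonia solani plugs were set centrally on PDA dishes holding test sample at 25 to 500 μg/mL. Mycelial diameter (mm) was measured after 2 days, in triplicate.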

Test [9] has as its system Staphylococcus aureus. The test is described as follows: Antibacterial activity against Staphylococcus aureus at 50 ug/mL after 24 hr by agar disk diffusion method. It counts as functional. The settings on record: read-out: DIZ.
The subject of test [10] is Bacillus cereus. Put plainly: Antibacterial activity against Bacillus cereus at 50 ug/mL after 24 hr by agar disk diffusion method. It counts as functional. The conditions noted are these: read-out: DIZ.
Test [11] concerns Escherichia coli. The test is described as follows: Antibacterial activity against Escherichia coli at 50 ug/mL after 24 hr by agar disk diffusion method. The test is classed as functional. The settings on record: read-out: DIZ.
Test [12] relates to Pseudomonas aeruginosa. The test is described as follows: Antibacterial activity against Pseudomonas aeruginosa at 50 ug/mL after 24 hr by agar disk diffusion method. It counts as functional. The settings on record: read-out: DIZ.
Test [13] concerns Rhizoctonia solani. Put plainly: Antifungal activity against Rhizoctonia solani assessed as inhibition of mycelium growth after 2 days. It counts as functional, organism-based. The gist of the method:
as §2

Counter-ions that a name gives are not always drawn.

Usually IC50 stands for the concentration needed to halve the response being measured. In the case of `O=C1c2ccc(O)cc2C(=O)c2c(O)cc(CO)cc21`, inhibition in test [1] was half-maximal at 221 µM (IC50). Further, the “diameter of the inhibition zone (DIZ)” value in test [2] was less than 10 mm; in [4] it was less than 10 mm; in test [6] it was less than 10 mm; in test [7], 14.33 mm. In addition, the inhibition of growth at 500 µg/mL amounted to 92.8% in [3] and 67.3% in test [8]. The “growth inhibition (GI)” value in [5] was “Dose-dependent effect”.
As to `NC[C@H]1O[C@H](O[C@H]2[C@H](O)[C@@H](O[C@H]3O[C@H](CO)[C@@H](O)[C@H](N)[C@H]3O)[C@H](N)C[C@@H]2N)[C@H](O)[C@@H](O)[C@@H]1O` [KANAMYCIN SULFATE], the zone of inhibition at 50 µg/mL worked out at 13 mm in test [9], 15 mm in test [10], 12 mm in test [11] and 13 mm in [12].
With `Cc1cc(O)c2c(c1)C(=O)c1ccccc1C2=O` [PACHYBASIN], the “diameter of the inhibition zone (DIZ)” value in test [2] is reported as less than 10 mm; in test [4] it was less than 10 mm; in test [6], less than 10 mm; in test [7], 10.33 mm. The figures for the inhibition of growth at 500 µg/mL in [3] and in test [8] were 6% and 13.9%, respectively.
On to `O=C1c2cc(CO)cc(O)c2C(=O)c2cccc(O)c21`, for which the half-inhibitory concentration (IC50) in [1] came out at 117 µM. Besides, the “diameter of the inhibition zone (DIZ)” value in test [2] is 10.66 mm; in test [4], less than 10 mm; in [6], less than 10 mm; in [7], 17.67 mm. Further, the inhibition of growth at 500 µg/mL in [3] amounted to 53.7%; in test [8], 25.4%. For the same compound, the “growth inhibition (GI)” value in test [13] is “Dose-dependent effect”.
As to `O=C1c2ccccc2C(=O)c2c(O)cc(CO)cc21` [OMEGA-HYDROXYPACHYBASIN], the IC50 in test [1] worked out at 123 µM. Moreover, the “diameter of the inhibition zone (DIZ)” value in test [2] is listed as 11 mm; in test [4], less than 10 mm; in test [6], less than 10 mm; in [7] it was 20 mm. Besides, the inhibition of growth at 500 µg/mL in test [3] worked out at 47.3%; in test [8] it was 41.5%.
The compound `Cc1cc(O)c2c(c1)C(=O)c1cc(O)cc(O)c1C2=O` [EMODIN] had an IC50 in test [1] of 46.3 µM. In addition, the “diameter of the inhibition zone (DIZ)” value in test [2] is recorded as 10 mm; in test [4], less than 10 mm; in test [6], less than 10 mm; in test [7], 11 mm. Further, the inhibition of growth at 500 µg/mL came out at 51.7% in test [3] and 39% in test [8]. In addition, the “growth inhibition (GI)” value in test [5] is “Dose-dependent effect”.
For `Cc1cc(O)c2c(c1)C(=O)c1cccc(O)c1C2=O` [CHRYSOPHANOL], the “diameter of the inhibition zone (DIZ)” value in test [2], in [4], in test [6] and in test [7] was less than 10 mm in each case. In addition, the inhibition of growth at 500 µg/mL in [3] amounted to 22.5%; in [8], 21.2%.

The record behind these values is ChEMBL document CHEMBL3046179, “Study on the anthraquinones separated from the cultivation of Trichoderma harzianum strain Th-R16 and their biological activity” (J Agric Food Chem, 2009).
